Published values collected from several papers.
Each line is one published result; the experiments were not run side by side.
Target: Tyrosine-protein kinase Fyn (FYN, Homo sapiens, UniProt P06241)

Structure (SMILES)	observed	action	method	concentration	quantity	value
C#Cc1cccc(Nc2ncnc3cc(OCCOC)c(OCCOC)cc23)c1	cell-free assay	–	–	0.5 µM	remaining signal	94.7%
CCN(CC)CCNC(=O)c1c(C)[nH]c(/C=C2\C(=O)Nc3ccc(F)cc32)c1C	enzyme activity	inhibitor	–	0.3 µM	inhibition	35%
COc1cc2ncnc(Nc3ccc(Oc4ccccc4)c(C)c3C)c2cc1OC	enzyme activity	inhibitor	–	1 µM	inhibition	42%
CCN(CC)CCNC(=O)c1c(C)[nH]c(/C=C2\C(=O)Nc3ccc(Cl)cc32)c1C	enzyme activity	inhibitor	–	0.5 µM	remaining activity	28.4%
CCCCNc1ncc2c(-c3ccc(F)cc3)nn(C[C@H]3CC[C@H](N)CC3)c2n1	target engagement in cells	inhibitor	chemoproteomics	20 mM	inhibition	> 96%
O=c1nc(-c2ccccn2)sc2ccccc12	binding	–	competition with immobilised ligand	1 µM	remaining binding	100%
CNCc1ccc(-c2cc(-c3nc(-c4ccc(S(=O)(=O)C(C)C)cc4)cnc3N)on2)cc1	enzyme activity	inhibitor	–	0.4 µM	inhibition	9%
Cc1ccc(C(=O)Nc2ccc(CN3CCN(C)CC3)c(C(F)(F)F)c2)cc1C#Cc1cnc2cccnn12	enzyme activity	inhibitor	–	23.5 nM	remaining activity	28%
CNC(=O)Nc1ccc2c(c1)CC[C@@]21OC(=O)N(CC(=O)N(Cc2ccc(F)cc2)[C@@H](C)C(F)(F)F)C1=O	cell-free assay	–	competition with immobilised ligand	1 µM	remaining binding	100%
COc1cc(Nc2c(C#N)cnc3cc(OCCCN4CCN(C)CC4)c(OC)cc23)c(Cl)cc1Cl	cell-free assay	–	–	0.5 µM	remaining signal	29.4%
COc1cc(Cl)c(C(=O)N[C@@H](CN[C@H]2CC[C@@H](N)CC2)Cc2ccc(C#N)cc2)cc1-c1ccc(CN[C@H](C)c2ccc(C)cc2)o1	enzyme activity	inhibitor	–	1 µM	remaining activity	104%
CCCOc1ccc(OC)c(F)c1C(=O)c1ccc(C(=O)N[C@@H]2CNC[C@H]2NC(=O)c2ccc3[nH]ncc3c2)cc1	enzyme activity	inhibitor	–	10 µM	remaining activity	69%
COc1cccc2c(NCc3ccccc3)nc(-n3c(N)nc4ccccc43)nc12	target engagement in cells	inhibitor	chemoproteomics	20 mM	inhibition	-15.9%
Cc1ccc(C(=O)NCc2ccsc2)cc1C#Cc1cn(C(C)C)c2ncnc(N)c12	enzyme activity	inhibitor	–	1 µM	activity vs control	3%
CN(C(=O)c1ccccc1)c1cc(N(C)c2ccc3c(c2)CCc2ccc(C(=O)NCCN4CCOCC4)cc2C3=O)ccc1F	cell-free assay	–	competition with immobilised ligand	1 µM	remaining binding	61%
C[S+]([O-])c1ccc(-c2nc(-c3ccncc3)c(-c3ccc(F)cc3)[nH]2)cc1 (stereo not shown)	cell-free assay	–	–	0.5 µM	remaining signal	89.8%

Structure (SMILES)	observed	action	method	concentration	quantity	value
O=C(Nc1cnn(-c2csc(C(=O)NC3COC3)c2)c1)Nc1ccccc1Cl	enzyme activity	inhibitor	–	5 µM	remaining activity	97.8%
O=C1c2ccccc2-c2n[nH]c3cccc1c23	enzyme activity	inhibitor	–	0.5 µM	activity vs control	93.2%
Cc1ccc(NC(=O)c2ccc(C)c(C(F)(F)F)c2)cc1C#Cc1nn(C2CCC(O)CC2)c2ncnc(N)c12 (stereo not shown)	cell-free assay	–	–	10 µM	remaining signal	0%
COc1ccc2c(O[C@@H]3C[C@H]4C(=O)N[C@]5(C(=O)O)CC5/C=C\CCCCC[C@H](NC(=O)OC5CCCC5)C(=O)N4C3)cc(-c3csc(NC(=O)C(C)C)n3)nc2c1C (stereo partly shown)	cell-free assay	–	competition with immobilised ligand	1 µM	remaining binding	100%
CC(C)(C)c1nc(-c2cccc(NS(=O)(=O)c3c(F)cccc3F)c2F)c(-c2ccnc(N)n2)s1	enzyme activity	inhibitor	radiometric	1 µM	remaining activity	36%
Cc1cc(-n2nc(Cc3cc(F)cc(C(F)(F)F)c3)nc2C)ccc1C(N)=O	cell-free assay	–	competition with immobilised ligand	1 µM	remaining binding	100%
CNc1cccc2cc(C(=O)Nc3ccc(C(=O)O)cc3)c(=O)[nH]c12	enzyme activity	inhibitor	–	10 µM	inhibition	6.9%
COc1cccc(CNC(=O)c2nc3scc(COCc4ccc(C(=O)O)cc4)c3c(=O)[nH]2)c1	cell-free assay	–	competition with immobilised ligand	1 µM	remaining binding	81.1%
CNC(=O)c1cc(Oc2ccc(NC(=O)Nc3ccc(Cl)c(C(F)(F)F)c3)cc2)ccn1	enzyme activity	inhibitor	–	10 µM	inhibition	44%
CCCS(=O)(=O)Nc1ccc(F)c(C(=O)c2c[nH]c3ncc(-c4ccc(Cl)cc4)cc23)c1F	enzyme activity	inhibitor	–	1 µM	inhibition	< 20%
Cc1nc(C2CCN(C(=O)c3ccc(OC(F)(F)F)cc3N)CC2)c2ncc(N3CCN(C)CC3)cc2n1	cell-free assay	–	competition with immobilised ligand	1 µM	remaining binding	96%
O=c1c2ccccc2[nH]c(=S)n1CCN1CCC(=C(c2ccc(F)cc2)c2ccc(F)cc2)CC1	enzyme activity	inhibitor	–	0.5 µM	remaining activity	102%
Cn1cnc(Br)c1C1=CN(c2ncnc3[nH]cnc23)CCS1	enzyme activity	inhibitor	radiometric	2 µM	inhibition	44%
Cc1nc(Cc2cccc(C(F)(F)F)c2)sc1-c1ccc(C(N)=O)nc1	cell-free assay	–	competition with immobilised ligand	1 µM	remaining binding	100%
O=C(Nc1cnn(-c2csc(C(=O)NC3COC3)c2)c1)Nc1c(F)cccc1Cl	enzyme activity	inhibitor	–	5 µM	remaining activity	90.3%
